This note sets out measurements from ChEMBL document CHEMBL1148114, “New antiinfective and human 5-HT2 receptor binding natural and semisynthetic compounds from the Jamaican sponge Smenospongia aurea” (J Nat Prod, 2002).

What is called IC50 is the concentration that gives 50% inhibition. As usually defined, the inhibition is how much of the control response was suppressed. The Ki is the dissociation constant of the complex between target and ligand, obtained from inhibition or displacement. What is called MIC is the least concentration at which growth counts as inhibited.

Values after ≈ are worked out from the molar mass of the structure shown. Active and inactive are the calls of the source. No cut-off for these calls is given here.

Series [1] has as its system Plasmodium falciparum. Briefly: Antimalarial activity against Plasmodium falciparum D6. It counts as functional, organism-based.
Series [2] has as its system Vero. Briefly: Cytotoxicity against african green monkey Vero cells at 4.76 ug/mL. It counts as cell-based. The settings on record: chlorocebus sabaeus. An outline of the steps: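 Vero (African green monkey kidney) cells exposed to compound at 4.76 µg/mL to assess cytotoxicity.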
The nature of series [3]: Selectivity index, ratio of IC50 for african green monkey (Cercopithecus aethiops) Vero cells to IC50 for Plasmodium falciparum D6. In kind it is toxicity, cell-based. The settings on record: read-out: Selectivity Index.
For series [4], the system named is Mycobacterium tuberculosis. Briefly: Antitubercular activity against Mycobacterium tuberculosis H37Rv at 6.25 ug/mL. It counts as functional.
Series [5] is filed under the species Homo sapiens. Briefly: Displacement of [3H]methylspiperone form human cloned dopamine 4.2 receptor. Background: In a radioligand displacement assay an active substance lowers the binding of a labelled ligand.
Series [6] concerns the target T1, 5-hydroxytryptamine receptor 2A (Homo sapiens, UniProt P28223). As to the kind of experiment: Displacement of [3H]methylspiperone form human cloned 5HT2A receptor expressed in african green monkey COS7 cells at 30 uM by scintillation spectroscopy. In kind it is cell-based. Conditions: cos-7. The gist of the method: (§1)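 Single-point competition on transfected COS-7 membranes (human 5-HT2A with [3H]methylspiperone; 5-HT2C with [3H]mesulergine), 50 mM Tris pH 7.4, 2 h at 25 °C; 10 µM mianserin defines nonspecific binding; filter-bound radioactivity counted by scintillation. DMSO stock 10 mM, diluted at least 1:100 in assay.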

The target of series [7] is T2, 5-hydroxytryptamine receptor 2C (Homo sapiens, UniProt P28335).
T2 sequence (P28335 whole entry): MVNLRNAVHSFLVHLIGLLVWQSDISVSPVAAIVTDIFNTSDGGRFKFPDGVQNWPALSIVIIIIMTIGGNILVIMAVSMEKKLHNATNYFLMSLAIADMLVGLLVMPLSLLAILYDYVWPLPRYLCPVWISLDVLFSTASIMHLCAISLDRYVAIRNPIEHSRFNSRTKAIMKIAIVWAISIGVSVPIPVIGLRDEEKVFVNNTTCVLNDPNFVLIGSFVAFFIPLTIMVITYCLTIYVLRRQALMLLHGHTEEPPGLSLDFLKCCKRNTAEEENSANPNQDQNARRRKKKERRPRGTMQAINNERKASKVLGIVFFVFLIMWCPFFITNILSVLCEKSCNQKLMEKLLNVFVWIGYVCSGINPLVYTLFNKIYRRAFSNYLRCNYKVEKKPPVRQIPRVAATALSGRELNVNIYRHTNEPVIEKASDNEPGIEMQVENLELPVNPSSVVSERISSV
As to the kind of experiment: Displacement of [3H]mesulergine form human cloned 5HT2C receptor expressed in african green monkey COS7 cells at 30 uM by scintillation spectroscopy. It counts as cell-based. The settings on record: cos-7. An outline of the steps: as §1

In series [8] the target is T3, Plasmepsin II (Plasmodium falciparum, UniProt P46925). As to the kind of experiment: Inhibition of Plasmodium falciparum plasmepsin-2 by FRET assay.
Series [9] has as its target T3, Plasmepsin II. As to the kind of experiment: Inhibition of Plasmodium falciparum plasmepsin-2 by fluorescence polarization assay. For orientation: In fluorescence polarisation assays a small probe gives low polarisation when free and higher when bound to something large.
In series [10] the target is T1, 5-hydroxytryptamine receptor 2A. As to the kind of experiment: Displacement of [3H]methylspiperone form human cloned 5HT2A receptor expressed in african green monkey COS7 cells by scintillation spectroscopy. In kind it is cell-based, COS-7. An outline of the steps: (§2)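 Transiently CaPO4-transfected COS-7 membranes carrying human 5-HT2A ([3H]methylspiperone) or 5-HT2C ([3H]mesulergine); equilibrium competition in 50 mM Tris pH 7.4, 2 h at 25 °C; nonspecific binding with 10 µM mianserin; filtration on PEI-treated GF/C, scintillation counting. Compounds from 10 mM DMSO stock diluted ≥1:100. Triplicate points, three experiments; Ki via Cheng-Prusoff, geometric means.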

Series [11] deals with T2, 5-hydroxytryptamine receptor 2C. Briefly: Displacement of [3H]mesulergine form human cloned 5HT2C receptor expressed in african green monkey COS7 cells by scintillation spectroscopy. It counts as cell-based, COS-7. An outline of the steps:
as §2

In series [12] the test system is Mycobacterium tuberculosis. Briefly: Antitubercular activity against Mycobacterium tuberculosis H37Rv. In kind it is functional. The settings on record: for MIC: Mycobacterium tuberculosis, H37Rv.
Where [13] appears, read: Plasmodium falciparum, D6, read-out: IC50.

T1 sequence (P28223 whole entry): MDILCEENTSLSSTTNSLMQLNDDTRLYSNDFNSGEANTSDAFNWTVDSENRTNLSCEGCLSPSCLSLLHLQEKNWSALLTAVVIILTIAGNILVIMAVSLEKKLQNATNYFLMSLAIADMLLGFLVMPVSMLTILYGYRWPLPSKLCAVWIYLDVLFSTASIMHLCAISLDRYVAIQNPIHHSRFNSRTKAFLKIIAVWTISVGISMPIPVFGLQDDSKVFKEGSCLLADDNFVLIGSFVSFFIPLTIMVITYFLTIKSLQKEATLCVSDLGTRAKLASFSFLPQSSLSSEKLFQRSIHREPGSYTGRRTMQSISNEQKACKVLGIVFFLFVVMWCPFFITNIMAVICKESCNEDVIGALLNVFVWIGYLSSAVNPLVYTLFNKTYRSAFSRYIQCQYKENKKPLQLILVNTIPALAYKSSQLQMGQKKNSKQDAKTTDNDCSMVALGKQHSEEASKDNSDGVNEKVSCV
T3 sequence (P46925 whole entry): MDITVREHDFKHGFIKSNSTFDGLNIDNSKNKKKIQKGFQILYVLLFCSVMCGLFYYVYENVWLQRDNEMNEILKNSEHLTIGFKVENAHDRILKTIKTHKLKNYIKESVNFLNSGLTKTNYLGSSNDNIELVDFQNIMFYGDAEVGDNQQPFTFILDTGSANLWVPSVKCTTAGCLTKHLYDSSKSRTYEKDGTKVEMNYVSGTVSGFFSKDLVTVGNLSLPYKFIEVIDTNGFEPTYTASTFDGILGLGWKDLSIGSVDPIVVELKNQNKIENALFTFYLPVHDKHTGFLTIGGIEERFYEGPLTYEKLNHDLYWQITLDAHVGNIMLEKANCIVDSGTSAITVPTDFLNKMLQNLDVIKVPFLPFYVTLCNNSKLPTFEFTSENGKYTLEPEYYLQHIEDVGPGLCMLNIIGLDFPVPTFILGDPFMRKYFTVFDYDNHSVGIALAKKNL

With `C[C@H]1CC[C@H]2C(C)(C)CCC[C@]23Oc2ccc(O)c(Cl)c2C[C@]13C`, in series [1] (setting [13]), the IC50 was found to be 3.4 µg/mL (≈ 9.74 µM). Further, the Activity result in [2] was “Non-toxic”. Further, the selectivity ratio in [3] was > 1.4. In [4], testing at 6.25 µg/mL gave an inhibition of 38%. For the same compound, the outcome in series [5] was inactive.
On to `C/N=C1\N(C)C(=O)/C(=C\c2c[nH]c3ccccc23)N1C` [METHYLAPLYSINOPSIN], for which the IC50 entry in series [1] was “Not Active”. For the same compound, the Activity entry in series [2] is on record as “Non-toxic”. The Ki entry in series [6] and in [7] was “Not Active” in each case. Besides, the result in series [5] was inactive.
Consider `CC(=O)Oc1ccc2c(c1)C[C@]1(C)[C@@H](C)CC[C@H]3C(C)(C)CCC[C@]31O2` [AUREOL ACETATE], for which the IC50 entry in [1] is “Not Active”. In series [2], the Activity entry is given as “Non-toxic”. Moreover, the inhibition at 6.25 µg/mL in [4] turned out to be 34%. Moreover, the outcome in [5] was inactive.
Regarding `CN1C(=N)N/C(=C/c2c[nH]c3cc(Br)ccc23)C1=O`, the IC50 is 1.1 µg/mL (≈ 3.45 µM) in series [1] (setting [13]), 53 µM in series [8] and 66 µM in [9]. Besides, in [2], the Activity entry was “Non-toxic”. Also, the selectivity ratio in series [3] is > 4.3. The Ki in series [10] was > 100 µM; in series [11], 2.3 µM. Further, in [10] (COS-7, concentration not given here), the inhibition was found to be 10%. In [5], the result was inactive.
On to `COc1ccc2c(c1)C[C@]1(C)[C@@H](C)CC[C@H]3C(C)(C)CCC[C@]31O2`, for which, in series [1], the IC50 result is listed as “Not Active”. The Activity result in series [2] is given as “Non-toxic”. The same compound came in with an inhibition at 6.25 µg/mL in [4] of 53%. In addition, the outcome in series [5] was inactive.
Consider `C[C@H]1CC[C@H]2C(C)(C)CCC[C@]23Oc2ccc(O)cc2C[C@]13C` [AUREOL], for which the IC50 result in series [1] was “Not Active”. The Activity entry in series [2] is listed as “Non-toxic”. In series [4], this compound returned an inhibition at 6.25 µg/mL of 31%. Besides, in series [12], the “inhibition (INH)” value is 31% and the minimal inhibitory concentration (MIC) is > 6.25 µg/mL. For the same compound, the result in series [5] was inactive.
With `C[C@H]1CC[C@H]2C(C)(C)CCC[C@]23Oc2ccc(OC(=S)N(C)C)cc2C[C@]13C`, the IC50 in [1] (setting [13]) turned out to be 0.087 µg/mL (≈ 0.217 µM). The Activity entry in series [2] was “Non-toxic”. Moreover, the selectivity ratio in [3] is > 55. The same compound registered an inhibition at 6.25 µg/mL in series [4] of 100%. In [12], the “inhibition (INH)” value is recorded as 100% and the MIC was < 6.25 µg/mL. Also, in series [5], the result was inactive.
As to `CN1C(=N)N(C)/C(=C/c2c[nH]c3cc(Br)ccc23)C1=O`, the IC50 in series [1] (setting [13]) turned out to be 0.34 µg/mL (≈ 1.02 µM). Besides, the Activity entry in [2] is recorded as “Non-toxic”. The selectivity ratio in series [3] was > 14. Further, the Ki in [10] was 2 µM; in [11] it was 0.33 µM. In [5], the result was inactive.
With `CN1C(=N)N/C(=C/c2c[nH]c3ccccc23)C1=O`, in [1], the IC50 result is given as “Not Active”. Moreover, the Activity entry in series [2] is “Non-toxic”. The Ki entry in series [6] and in series [7] was “Not Active” in each case. Besides, the outcome in [5] was inactive.
For `O=C1C(=O)c2[nH]cc3c2C(=C1Br)NCC3` [MAKALUVAMINE O], the concentration for half-maximal inhibition (IC50) in [1] (setting [13]) amounted to 0.94 µg/mL (≈ 3.52 µM). The Activity result in [2] is on record as “Non-toxic”. The selectivity ratio in [3] is > 5.1. The Ki result in [6] and in series [7] was “Not Active” in each case. The outcome in [5] was inactive.
`CC/N=C1\N(C)C(=O)/C(=C\c2c[nH]c3ccccc23)N1C`: the IC50 result in series [1] is recorded as “Not Active”. Moreover, the Activity result in [2] is on record as “Non-toxic”. The Ki in [10] stood at 1.7 µM; in [11] it was 3.5 µM. Moreover, the result in [5] was inactive.
Take `C/N=C1\NC(=O)/C(=C\c2c[nH]c3ccccc23)N1C` [ISOPLYSIN A]: in [1] (setting [13]), the IC50 was 0.97 µg/mL (≈ 3.81 µM). Besides, the Activity result in series [2] is “Non-toxic”. Besides, in [3], the selectivity ratio is > 4.9. For the same compound, the Ki result in [6] and in series [7] was “Not Active” throughout. Further, the result in series [5] was inactive.
